# Measurements from ChEMBL document CHEMBL2040734, “Benzothiazoles: search for anticancer agents” (2012).
# Assays:
# Assay type in all cases: functional
# EKVX = test: Cytotoxicity against human EKVX cells assessed as cell growth at 10 '-5 M after 48 hrs by sulforhodamine B assay; conditions: read-out: Activity
# How it was run: (§1)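 Primary one-dose screen across the NCI 60-line panel at 10 µM. Cells were grown in RPMI 1640 with 5% FBS and 2 mM L-glutamine and held 24 h before drug. Drug was diluted from a DMSO concentrate. Exposure was 48 h at 37 °C, 5% CO2. Cells were fixed with TCA and stained with SRB, with absorbance read at 515 nm. Percent growth was calculated against time-zero and untreated control.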
# UO-31 = test: Cytotoxicity against human UO31 cells assessed as cell growth at 0.01 uM after 48 hrs by sulforhodamine B assay; conditions: UO-31, 48 h, read-out: Activity
# SN12C [1] = test: Cytotoxicity against human SN12C cells assessed as cell growth at 10 uM after 48 hrs by sulforhodamine B assay; conditions: read-out: Activity
# SF-268 = test: Cytotoxicity against human SF268 cells assessed as cell growth at 0.1 uM after 48 hrs by sulforhodamine B assay; conditions: SF-268, 48 h, read-out: Activity
# SN12C [2] = test: Cytotoxicity against human SN12C cells assessed as cell growth at 0.1 uM after 48 hrs by sulforhodamine B assay; conditions: read-out: Activity
# SR = test: Cytotoxicity against human SR cells assessed as cell growth at 0.01 uM after 48 hrs by sulforhodamine B assay; conditions: read-out: Activity
# HCT-15 = test: Cytotoxicity against human HCT15 cells assessed as cell growth at 10 uM after 48 hrs by sulforhodamine B assay; conditions: HCT-15, 48 h, read-out: Activity
# How it was run: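 Five-dose NCI panel run at 0.01, 0.1, 1, 10 and 100 µM. Cells were in RPMI 1640 with 5% FBS and 2 mM L-glutamine, seeded at 5000–40,000 cells/well and pre-incubated 24 h. Drug was diluted from a DMSO stock into medium with 50 µg/ml gentamicin. Exposure was 48 h at 37 °C, 5% CO2. Cells were fixed with cold TCA and stained with 0.4% SRB, read at 515 nm. Percent growth came from time-zero, control and test absorbances.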
# SNB-75 = test: Cytotoxicity against human SNB75 cells assessed as cell growth at 0.01 uM after 48 hrs by sulforhodamine B assay; conditions: SNB-75, 48 h, read-out: Activity
# PC-3 [3] = test: Cytotoxicity against human PC3 cells assessed as cell growth at 1 uM after 48 hrs by sulforhodamine B assay; conditions: PC-3, 48 h, read-out: Activity
# SK-MEL-28 = test: Cytotoxicity against human SK-MEL-28 cells assessed as cell growth at 10 '-5 M after 48 hrs by sulforhodamine B assay; conditions: SK-MEL-28, 48 h, read-out: Activity
# CCRF-CEM = test: Cytotoxicity against human CCRF-CEM cells at 0.01 uM after 48 hrs by sulforhodamine B assay
# How it was run: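 CCRF-CEM suspension leukemia cells in RPMI 1640 with 5% FBS and 2 mM L-glutamine, plated 24 h before dosing. Five concentrations (0.01–100 µM) were applied from a DMSO stock for 48 h at 37 °C. Settled cells were fixed with 80% TCA (final 16%) and stained with SRB, with read-out at 515 nm. Percent growth was derived from time-zero and control absorbances.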
# A498 = test: Growth inhibition of human A498 cells after 48 hrs by sulforhodamine B assay; conditions: A498, 48 h; for CC50: read-out: LC50 (the source's name)
# How it was run: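 A498 adherent renal cells, plated in RPMI 1640 with 5% FBS and 2 mM L-glutamine, were preincubated for 24 h and then exposed for 48 h at 37 °C to 0.01–100 µM. Fixation was 10% TCA (final) for 60 min at 4 °C, then SRB staining and absorbance at 515 nm. GI50 was derived from (Ti−Tz)/(C−Tz)×100 = 50, using time-zero plates.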
# HOP-62 [4] = test: Cytotoxicity against human HOP62 cells assessed as cell growth at 10 '-5 M after 48 hrs by sulforhodamine B assay; conditions: HOP-62, 48 h, read-out: Activity; how it was run: as §1
# LOX IMVI [5] = test: Cytotoxicity against human LOXIMVI cells assessed as cell growth at 0.1 uM after 48 hrs by sulforhodamine B assay; conditions: read-out: Activity
# M14 = test: Cytotoxicity against human M14 cells assessed as cell growth at 0.01 uM after 48 hrs by sulforhodamine B assay; conditions: M14, 48 h, read-out: Activity
# KM12 = test: Cytotoxicity against human KM12 cells assessed as cell growth at 10 '-5 M after 48 hrs by sulforhodamine B assay; conditions: KM12, 48 h, read-out: Activity
# PC-3 [6] = test: Cytotoxicity against human PC3 cells assessed as cell growth at 0.01 uM after 48 hrs by sulforhodamine B assay; conditions: PC-3, 48 h, read-out: Activity
# MDA-MB-468 = test: Cytotoxicity against human MDA-MB-468 cells assessed as cell growth at 1 uM after 48 hrs by sulforhodamine B assay; conditions: MDA-MB-468, 48 h, read-out: Activity
# PC-3 [7] = test: Cytotoxicity against human PC3 cells assessed as cell growth at 10 uM after 48 hrs by sulforhodamine B assay; conditions: PC-3, 48 h, read-out: Activity
# RXF 393 = test: Cytotoxicity against human RXF393 cells assessed as cell growth at 0.01 uM after 48 hrs by sulforhodamine B assay; conditions: RXF 393, 48 h, read-out: Activity
# SF-295 = test: Growth inhibition of human SF295 cells after 48 hrs by sulforhodamine B assay; conditions: SF-295, 48 h; for CC50: read-out: LC50 (the source's name)
# How it was run: (§2)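 Adherent NCI-60 lines were grown in RPMI 1640 with 5% FBS and 2 mM L-glutamine, plated at 5000–40,000 cells/well and preincubated 24 h. They were then exposed to five concentrations (0.01–100 µM, from a DMSO stock) for 48 h at 37 °C, 5% CO2. Cells were fixed with cold TCA (10% final, 60 min, 4 °C) and stained with 0.4% SRB. Dye was solubilized in 10 mM Tris base and A515 read. GI50 was derived from time-zero, control and treated absorbances.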
# LOX IMVI [8] = test: Cytotoxicity against human LOXIMVI cells assessed as cell growth at 10 uM after 48 hrs by sulforhodamine B assay; conditions: read-out: Activity
# SF-539 = test: Cytotoxicity against human SF539 cells assessed as cell growth at 10 '-5 M after 48 hrs by sulforhodamine B assay; conditions: SF-539, 48 h, read-out: Activity
# HOP-62 [9] = test: Growth inhibition of human HOP62 cells after 48 hrs by sulforhodamine B assay; conditions: HOP-62, 48 h; for CC50: read-out: LC50 (the source's name); how it was run: as §2
# MOLT-4 = test: Growth inhibition of human MOLT4 cells after 48 hrs by sulforhodamine B assay; conditions: MOLT-4, 48 h
# How it was run: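 Leukemia suspension lines were grown in RPMI 1640 with 5% FBS and 2 mM L-glutamine and plated at 5000–40,000 cells/well with 24 h preincubation. They were treated at 0.01, 0.1, 1, 10 and 100 µM (DMSO stock) for 48 h at 37 °C. Settled cells were fixed with 80% TCA (16% final) and stained with 0.4% SRB in 1% acetic acid, then read at 515 nm. GI50 was calculated against time-zero and control wells.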
Compound,growth at 10 µM (EKVX) [%],growth at 0.01 µM (UO-31) [%],growth at 10 µM (SN12C [1]) [%],growth at 0.1 µM (SF-268) [%],growth at 0.1 µM (SN12C [2]) [%],growth at 0.01 µM (SR) [%],growth at 10 µM (HCT-15) [%],growth at 0.01 µM (SNB-75) [%],growth at 1 µM (PC-3 [3]) [%],growth at 10 µM (SK-MEL-28) [%],Activity (CCRF-CEM) [%],CC50 (A498) [µM],growth at 10 µM (HOP-62 [4]) [%],growth at 0.1 µM (LOX IMVI [5]) [%],growth at 0.01 µM (M14) [%],growth at 10 µM (KM12) [%],growth at 0.01 µM (PC-3 [6]) [%],growth at 1 µM (MDA-MB-468) [%],growth at 10 µM (PC-3 [7]) [%],growth at 0.01 µM (RXF 393) [%],further results
Cc1ccc2nc(Nc3c(C)cccc3C)sc2c1,54.1,90,36,100,86,98,23,80,68,45.5,94,> 100,45.7,93,106,11.1,102,21,49,94,GI50 (SF-295): 0.725 µM; TGI (SF-295): > 100 µM; CC50 (SF-295): > 100 µM; growth at 10 µM (LOX IMVI [8]): 23%; growth at 10 µM (SF-539): 45.3%; GI50 (HOP-62 [9]): 3.86 µM; TGI (HOP-62 [9]): > 100 µM; CC50 (HOP-62 [9]): > 100 µM; GI50 (MOLT-4): > 100 µM; LC50 (MOLT-4): > 100 µM; TGI (MOLT-4): > 100 µM
Clc1cccc(Cl)c1Nc1nc2cccc(Cl)c2s1,-7.99,88,-94,97,85,100,-85,82,38,-48.1,96,4.16,-38.2,89,103,-68.5,96,23,-68,94,GI50 (A498): 0.26 µM; TGI (A498): 1.62 µM; GI50 (SF-295): 0.459 µM; TGI (SF-295): 1.9 µM; CC50 (SF-295): 4.96 µM; growth at 10 µM (LOX IMVI [8]): -83%; growth at 10 µM (SF-539): -47.5%; GI50 (HOP-62 [9]): 1.27 µM; TGI (HOP-62 [9]): 2.62 µM; CC50 (HOP-62 [9]): 5.38 µM; GI50 (MOLT-4): 1.05 µM; LC50 (MOLT-4): > 100 µM; TGI (MOLT-4): 3.75 µM
